{
  "source": "ChEMBL document CHEMBL5338714",
  "about": "“Design, synthesis and biological evaluation of biphenyl-benzamides as potent FtsZ inhibitors” (Eur J Med Chem, 2022)",
  "key": {"Bacillus subtilis [1]": {"system": "Bacillus subtilis", "assay": "Antibacterial activity against Bacillus subtilis ATCC9372 assessed as bacterial growth inhibition incubated for 18 hrs by CLSI based broth microdilution method", "assay_type": "functional", "how_it_was_run": "(§1)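 CLSI broth microdilution. Log-phase bacteria in Mueller Hinton broth added to 2-fold serial dilutions spanning 128 to 0.25 or 2 to 0.004 µg/mL. Incubated aerobically for 18 h at 37 °C, then OD600 read. MIC is the lowest concentration giving ≥90% growth inhibition; three independent assays.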"}, "Staphylococcus aureus [2]": {"system": "Staphylococcus aureus", "assay": "Antibacterial activity against Staphylococcus aureus ATCC29213 assessed as bacterial growth inhibition incubated for 18 hrs by CLSI based broth microdilution method", "assay_type": "functional", "how_it_was_run": "as §1"}, "Staphylococcus aureus [3]": {"system": "Staphylococcus aureus", "assay": "Antibacterial activity against Staphylococcus aureus ATCC25923 assessed as bacterial growth inhibition incubated for 18 hrs by CLSI based broth microdilution method", "assay_type": "functional", "how_it_was_run": "as §1"}, "Bacillus subtilis [4]": {"system": "Bacillus subtilis", "assay": "Antibacterial activity against Bacillus subtilis MG27 assessed as bacterial growth inhibition incubated for 18 hrs by CLSI based broth microdilution method", "assay_type": "functional", "how_it_was_run": "as §1"}, "Bacillus subtilis [5]": {"system": "Bacillus subtilis", "assay": "Antibacterial activity against Bacillus subtilis 618 assessed as bacterial growth inhibition incubated for 18 hrs by CLSI based broth microdilution method", "assay_type": "functional", "how_it_was_run": "as §1"}, "Bacillus subtilis [6]": {"system": "Bacillus subtilis", "assay": "Antibacterial activity against Bacillus subtilis BS01 assessed as bacterial growth inhibition incubated for 18 hrs by CLSI based broth microdilution method", "assay_type": "functional", "how_it_was_run": "as §1"}, "Staphylococcus aureus [7]": {"system": "Staphylococcus aureus", "assay": "Antibacterial activity against ampicillin-resistant Staphylococcus aureus 669 assessed as bacterial growth inhibition incubated for 18 hrs by CLSI based broth microdilution method", "assay_type": "functional", "how_it_was_run": "(§2)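 Broth microdilution to CLSI guidelines. Log-phase bacteria grown in Mueller Hinton broth, diluted, then exposed to 2-fold serial dilutions of compound (128 to 0.25 µg/mL or 2 to 0.004 µg/mL). Incubated aerobically 18 h at 37 °C. Growth read as OD600. MIC = lowest concentration giving ≥90% growth inhibition. Three independent assays.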"}, "Staphylococcus aureus [8]": {"system": "Staphylococcus aureus", "assay": "Antibacterial activity against ampicillin/kanamycin-resistant Staphylococcus aureus 6917 assessed as bacterial growth inhibition incubated for 18 hrs by CLSI based broth microdilution method", "assay_type": "functional", "how_it_was_run": "as §2"}, "Escherichia coli": {"system": "Escherichia coli", "assay": "Antibacterial activity against Escherichia coli 25922 assessed as bacterial growth inhibition incubated for 18 hrs by CLSI based broth microdilution method", "assay_type": "functional", "how_it_was_run": "as §1"}, "Pseudomonas aeruginosa": {"system": "Pseudomonas aeruginosa", "assay": "Antibacterial activity against Pseudomonas aeruginosa 15690 assessed as bacterial growth inhibition incubated for 18 hrs by CLSI based broth microdilution method", "assay_type": "functional", "how_it_was_run": "as §2"}, "Klebsiella pneumoniae": {"system": "Klebsiella pneumoniae", "assay": "Antibacterial activity against Klebsiella pneumoniae 14578 assessed as bacterial growth inhibition incubated for 18 hrs by CLSI based broth microdilution method", "assay_type": "functional", "how_it_was_run": "as §2"}, "Staphylococcus aureus [9]": {"system": "Staphylococcus aureus", "assay": "Antibacterial activity against Staphylococcus aureus ATCC25923 assessed as bacterial growth inhibition at 1 to 8 times MIC measured after 12 hrs by time kill curve assay relative to control", "assay_type": "functional", "how_it_was_run": "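Time-kill: log-phase cultures diluted to about 10^6 CFU/mL in MHB with compound at 1×, 2×, 4× or 8× MIC (vancomycin at 2× MIC), shaken at 37 °C. Samples taken at 3, 6, 12 and 24 h, serially diluted and plated on LB agar. Colonies counted after 24 h at 37 °C; detection limit 10^3 CFU/mL.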"}, "[10]": {"assay": "Metabolic stability in rat liver microsomes assessed as compound remaining preincubated for 5 mins followed by NADPH addition measured after 15 mins by LC/MS analysis", "assay_type": "ADME, Microsome", "details": "time 20 min, read-out: Stability", "how_it_was_run": "(§3)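 Liver microsomes (final protein 0.75 mg/mL) with compound in 100 mM phosphate buffer pH 7.4, preincubated 5 min at 37 °C. Reaction started with NADPH regeneration system, stopped at 5, 15, 30 and 45 min with acetonitrile containing internal standard. Percent remaining measured by LC/MS, with ketanserin as reference; variation given as RSD of area ratio.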"}, "[11]": {"assay": "Metabolic stability in mouse liver microsomes assessed as compound remaining preincubated for 5 mins followed by NADPH addition measured immediately by LC/MS analysis", "assay_type": "ADME, Microsome", "details": "read-out: Stability"}, "[12]": {"assay": "Metabolic stability in mouse liver microsomes assessed as compound remaining preincubated for 5 mins followed by NADPH addition measured after 5 mins by LC/MS analysis", "assay_type": "ADME, Microsome", "details": "time 10 min, read-out: Stability", "how_it_was_run": "as §3"}, "[13]": {"assay": "Metabolic stability in human liver microsomes assessed as half life preincubated for 5 mins followed by NADPH addition measured upto 45 mins by LC/MS analysis", "assay_type": "ADME, Microsome", "details": "time < 50 min", "how_it_was_run": "(§4)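 Liver microsomes at 0.75 mg/mL final protein, with test article and NADPH regeneration system (6 mM) in 100 mM phosphate buffer, pH 7.4. Preincubated 5 min at 37 °C, then started with NADPH. Quenched with acetonitrile containing internal standard at 5, 15, 30 and 45 min, centrifuged, and percent remaining measured by LC/MS. Ketanserin served as reference.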"}, "[14]": {"assay": "Metabolic stability in rat liver microsomes assessed as half life preincubated for 5 mins followed by NADPH addition measured upto 45 mins by LC/MS analysis", "assay_type": "ADME, Microsome", "details": "time < 50 min", "how_it_was_run": "as §4"}, "[15]": {"assay": "Metabolic stability in mouse liver microsomes assessed as half life preincubated for 5 mins followed by NADPH addition measured upto 45 mins by LC/MS analysis", "assay_type": "ADME, Microsome", "details": "time < 50 min", "how_it_was_run": "as §4"}, "[16]": {"assay": "Metabolic stability in mouse liver microsomes assessed as intrinsic clearance preincubated for 5 mins followed by NADPH addition measured upto 45 mins by LC/MS analysis", "assay_type": "ADME, Microsome", "details": "time < 50 min, read-out: CLH", "how_it_was_run": "as §4"}, "[17]": {"assay": "Half life in ICR mouse at 1 mg/kg, iv measured for 0.08 to 24 hrs by LC-MS/MS analysis", "assay_type": "ADME, organism-based", "details": "in vivo, time 0.08-24 hrs", "how_it_was_run": "(§5)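 Male ICR mice, single intravenous dose formulated in 5% DMSO, 4% ethanol, 5% Cremophor EL, 86% water. Blood sampled at 5, 15, 30 min, 1, 2, 4, 8 and 24 h; plasma stored at -20 °C. Compound quantified by LC-MS/MS, with parameters from non-compartmental analysis.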"}, "[18]": {"assay": "AUC (0 to infinity) in ICR mouse at 1 mg/kg, iv measured for 0.08 to 24 hrs by LC-MS/MS analysis", "assay_type": "ADME, organism-based", "parameters": "dose 1 mg/kg, time upper 24 hrs, time lower 0.08 hrs, route iv", "details": "in vivo", "how_it_was_run": "as §5"}, "[19]": {"assay": "Clearance in ICR mouse at 1 mg/kg, iv measured for 0.08 to 24 hrs by LC-MS/MS analysis", "assay_type": "ADME, organism-based", "details": "in vivo, time 0.08-24 hrs", "how_it_was_run": "as §5"}, "[20]": {"assay": "Half life in ICR mouse at 5 mg/kg, po measured for 0.25 to 24 hrs by LC-MS/MS analysis", "assay_type": "ADME, organism-based", "details": "in vivo, time 0.25-24 hrs", "how_it_was_run": "(§6)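 Male ICR mice dosed orally with a solution of 5% DMSO, 4% ethanol, 5% Cremophor EL and 86% water. Blood collected at 15, 30 min, 1, 2, 4, 6, 8 and 24 h; plasma stored at -20 °C. Plasma levels measured by LC-MS/MS; parameters by non-compartmental analysis, with bioavailability relative to the 1 mg/kg iv dose.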"}, "[21]": {"assay": "Tmax in ICR mouse at 5 mg/kg, po measured for 0.25 to 24 hrs by LC-MS/MS analysis", "assay_type": "ADME, organism-based", "details": "in vivo, time 0.25-24 hrs", "how_it_was_run": "as §6"}, "[22]": {"assay": "Cmax in ICR mouse at 5 mg/kg, po measured for 0.25 to 24 hrs by LC-MS/MS analysis", "assay_type": "ADME, organism-based", "parameters": "time upper 24 hrs, dose 5 mg/kg, time lower 0.25 hrs, route po", "details": "in vivo", "how_it_was_run": "as §6"}, "[23]": {"assay": "AUC (0 to t) in ICR mouse at 5 mg/kg, po measured for 0.25 to 24 hrs by LC-MS/MS analysis", "assay_type": "ADME, organism-based", "parameters": "time lower 0.25 hrs, dose 5 mg/kg, time upper 24 hrs, route po", "details": "in vivo", "how_it_was_run": "as §6"}, "[24]": {"assay": "AUC (0 to infinity) in ICR mouse at 5 mg/kg, po measured for 0.25 to 24 hrs by LC-MS/MS analysis", "assay_type": "ADME, organism-based", "parameters": "time upper 24 hrs, time lower 0.25 hrs, dose 5 mg/kg, route po", "details": "in vivo", "how_it_was_run": "as §6"}, "[25]": {"assay": "Bioavailability in ICR mouse at 5 mg/kg, po measured for 0.25 to 24 hrs by LC-MS/MS analysis", "assay_type": "ADME, organism-based", "details": "in vivo, time 0.25-24 hrs", "how_it_was_run": "as §6"}},
  "data": [
    {"smiles": "Cc1cc(Cl)ccc1-c1cccc(COc2ccc(F)c(C(N)=O)c2F)c1", "values": [
      {"measurement": "MIC", "setting": "Bacillus subtilis [1]", "value": 0.016, "unit": "µg/mL"},
      {"measurement": "MIC", "setting": "Staphylococcus aureus [2]", "value": 0.25, "unit": "µg/mL"},
      {"measurement": "MIC", "setting": "Staphylococcus aureus [3]", "value": 0.125, "unit": "µg/mL"},
      {"measurement": "MIC", "setting": "Bacillus subtilis [4]", "value": 0.031, "unit": "µg/mL"},
      {"measurement": "MIC", "setting": "Bacillus subtilis [5]", "value": 0.008, "unit": "µg/mL"},
      {"measurement": "MIC", "setting": "Bacillus subtilis [6]", "value": 0.016, "unit": "µg/mL"},
      {"measurement": "MIC", "setting": "Staphylococcus aureus [7]", "value": 0.06, "unit": "µg/mL"},
      {"measurement": "MIC", "setting": "Staphylococcus aureus [8]", "value": 0.125, "unit": "µg/mL"},
      {"measurement": "MIC", "setting": "Escherichia coli", "value": "> 128", "unit": "µg/mL"},
      {"measurement": "MIC", "setting": "Pseudomonas aeruginosa", "value": "> 128", "unit": "µg/mL"},
      {"measurement": "MIC", "setting": "Klebsiella pneumoniae", "value": "> 128", "unit": "µg/mL"},
      {"measurement": "inhibition (INH)", "setting": "Staphylococcus aureus [9]", "value": 100, "unit": "%"},
      {"measurement": "remaining at 0.25 h", "setting": "[10]", "value": 39, "unit": "%"},
      {"measurement": "remaining at 0 min", "setting": "[11]", "value": 100, "unit": "%"},
      {"measurement": "remaining at 5 min", "setting": "[12]", "value": 53.1, "unit": "%"},
      {"measurement": "half-life", "setting": "[13]", "value": 112, "unit": "min"},
      {"measurement": "half-life", "setting": "[14]", "value": 13.6, "unit": "min"},
      {"measurement": "half-life", "setting": "[15]", "value": 5.09, "unit": "min"},
      {"measurement": "CLint scaled", "setting": "[16]", "value": 1070, "unit": "mL/min/kg"},
      {"measurement": "t1/2", "setting": "[17]", "value": 16.8, "unit": "min"},
      {"measurement": "AUC(0-inf)", "setting": "[18]", "value": 179, "unit": "ng·h/mL"},
      {"measurement": "CL", "setting": "[19]", "value": 94.713, "unit": "mL/min/kg"},
      {"measurement": "half-life", "setting": "[20]", "value": 136, "unit": "min"},
      {"measurement": "Tmax", "setting": "[21]", "value": 30, "unit": "min"},
      {"measurement": "Cmax", "setting": "[22]", "value": 429, "unit": "ng/mL"},
      {"measurement": "AUC(0-t)", "setting": "[23]", "value": 544, "unit": "ng·h/mL"},
      {"measurement": "AUC(0-inf)", "setting": "[24]", "value": 559, "unit": "ng·h/mL"},
      {"measurement": "bioavailability", "setting": "[25]", "value": 61.2, "unit": "%"}
    ]}
  ]
}
